Source: ChEMBL document CHEMBL5236592, “Induction of Ferroptosis in Glioblastoma and Ovarian Cancers by a New Pyrrole Tubulin Assembly Inhibitor” (J Med Chem, 2022)
Active and inactive are the calls of the source.

Tests used:
[1] = system: SK-OV-3; test: Induction of ferroptosis-mediated antitumor activity against human SK-OV-3 cells xenografted in BALB/C nu/nu mouse assessed as increase in […] level in tumor at 25 mg/kg, ip administered every 2 days for 40 days by biochemical analysis; type: functional, organism-based; conditions: time 40.0 day
Method in brief: (§1)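 U-87 MG or SKOV-3 sc xenografts (1 × 10^8 cells/mL) in female BALB/c nu/nu mice, 4 per group. Given 25 mg/kg ip in 100 μL every 2 days, or saline. Tumors harvested on day 40 and assayed for LPO, MDA, lactic acid, total glutathione (GSH + GSSG), ATP and Fe2+.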

[2] = system: Mus musculus; test: Upregulation of FTL mRNA expression in tumor of BALB/C nu/nu mouse xenografted with human U-87 MG cells at 25 mg/kg, ip administered every 2 days for 40 days by qPCR analysis; type: functional, organism-based; conditions: time 40.0 day
Method in brief: (§2)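 Female BALB/c nu/nu mice bearing sc U-87 MG or SKOV-3 xenografts were dosed ip at 25 mg/kg (100 μL) every 2 days, or given saline, and tumors were taken at day 40. RNA was extracted from about 20 mg of tissue. qPCR ran 40 cycles (95 °C 15 min; 94 °C 20 s; 60 °C 34 s) on a 69-gene panel. Fold change was by 2^–ΔΔCt, with ≥1.5 counted as increased.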

[3] = system: Mus musculus; test: Upregulation of Cpx mRNA expression in tumor of BALB/C nu/nu mouse xenografted with human SK-OV-3 cells at 25 mg/kg, ip administered every 2 days for 40 days by qPCR analysis; type: functional, organism-based; conditions: time 40.0 day; method in brief: as §2
[4] = system: SK-OV-3; test: Antitumor activity against human SK-OV-3 cells xenografted in BALB/C nu/nu mouse assessed as reduction in tumor growth at 25 mg/kg, ip administered every 2 days for 40 days; type: functional, organism-based; conditions: time 40.0 day
Method in brief: (§3)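 Female BALB/c nu/nu mice, 10 weeks old, 4 per group. Received subcutaneous U-87 MG or SKOV-3 cells (1 × 10^8 cells/mL, harvested in log phase). Dosed ip with 100 μL at 25 mg/kg every 2 days; controls got 100 μL saline on the same schedule. Sacrificed at 40 days; tumors weighed, volume = ab²/2. Tumor sections (6 μm, paraffin) stained by immunofluorescence for Ki67 or CD31 with Alexa Fluor 488 secondary.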

[5] = system: OVCAR-3; test: Induction of apoptosis in human OVCAR-3 cells assessed as increase cleaved PARP expression at 5 to 10 nM incubated for 48 hrs by immunoblot analysis; type: functional, cell-based; conditions: dose 5-10 nM
Method in brief: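 OVCAR-3 cells were grown in DMEM with 20% FBS and 0.01 μg/mL insulin. They were treated for 48 h at 0, 0.25, 2.5, 5 and 10 nM. Lysates were made in SDS–urea, sonicated and run on SDS-PAGE, then transferred to nitrocellulose. Blots were probed with anti-PARP (1:1000; full-length and cleaved) and anti-actin loading control (1:10,000), with HRP/ECL detection.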

[6] = system: U-87MG ATCC; test: Antitumor activity against human U-87 MG cells xenografted in BALB/C nu/nu mouse assessed as reduction in CD31 expression in tumor at 25 mg/kg, ip administered every 2 days for 40 days by immunofluoresence staining based assay; type: functional, organism-based; conditions: time 40.0 day; method in brief: as §3
[7] = system: Mus musculus; test: Upregulation of ALOX5 mRNA expression in tumor of BALB/C nu/nu mouse xenografted with human SK-OV-3 cells at 25 mg/kg, ip administered every 2 days for 40 days by qPCR analysis; type: functional, organism-based; conditions: time 40.0 day; method in brief: as §2
[8] = system: U-87MG ATCC; test: Induction of ferroptosis-mediated antitumor activity against human U-87 MG cells xenografted in BALB/C nu/nu mouse assessed as reduction in ATP level in tumor at 25 mg/kg, ip administered every 2 days for 40 days by biochemical analysis; type: functional, organism-based; conditions: time 40.0 day; method in brief: as §1
[9] = system: U-87MG ATCC; test: Induction of ferroptosis-mediated antitumor activity against human U-87 MG cells xenografted in BALB/C nu/nu mouse assessed as increase in Fe2+ level in tumor at 25 mg/kg, ip administered every 2 days for 40 days; type: functional, organism-based; conditions: time 40.0 day; method in brief: as §1
[10] = system: Mus musculus; test: Upregulation of Gss mRNA expression in tumor of BALB/C nu/nu mouse xenografted with human SK-OV-3 cells at 25 mg/kg, ip administered every 2 days for 40 days by qPCR analysis; type: functional, organism-based; conditions: time 40.0 day
Method in brief: (§4)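 Female BALB/c nu/nu mice, 10 weeks old, 4 per group. Inoculated s.c. with 1 × 10^8 cells/mL of log-phase U-87 MG or SKOV-3 cells. Dosed i.p. with 100 μL at 25 mg/kg every 2 days; controls got 100 μL saline. Tumors harvested on day 40. RNA extracted from about 20 mg of tissue. qPCR panel of 69 genes, 40 cycles (94 °C 20 s, 60 °C 34 s). Analysed by 2–ΔΔCt; fold ≥1.5 taken as increased.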

[11] = system: Mus musculus; test: Upregulation of Sat1 mRNA expression in tumor of BALB/C nu/nu mouse xenografted with human U-87 MG cells at 25 mg/kg, ip administered every 2 days for 40 days by qPCR analysis; type: functional, organism-based; conditions: time 40.0 day; method in brief: as §4
[12] = system: Mus musculus; test: Upregulation of Gls2 mRNA expression in tumor of BALB/C nu/nu mouse xenografted with human SK-OV-3 cells at 25 mg/kg, ip administered every 2 days for 40 days by qPCR analysis; type: functional, organism-based; conditions: time 40.0 day; method in brief: as §2
[13] = system: Mus musculus; test: Upregulation of Sqs mRNA expression in tumor of BALB/C nu/nu mouse xenografted with human SK-OV-3 cells at 25 mg/kg, ip administered every 2 days for 40 days by qPCR analysis; type: functional, organism-based; conditions: time 40.0 day; method in brief: as §4
[14] = system: Mus musculus; test: Upregulation of Nrf2 mRNA expression in tumor of BALB/C nu/nu mouse xenografted with human U-87 MG cells at 25 mg/kg, ip administered every 2 days for 40 days by qPCR analysis; type: functional, organism-based; conditions: time 40.0 day; method in brief: as §4
[15] = system: Mus musculus; test: Upregulation of Sat1 mRNA expression in tumor of BALB/C nu/nu mouse xenografted with human SK-OV-3 cells at 25 mg/kg, ip administered every 2 days for 40 days by qPCR analysis; type: functional, organism-based; conditions: time 40.0 day; method in brief: as §4

Measured: Activity

COc1cc(C(=O)c2cn(-c3ncccn3)cc2-c2ccco2)cc(OC)c1OC
active: all assays above
